The full list was thinned out, with hits kept by preference.
UPR XBP1 act – adaptive UPR (XBP1) activation | actives 0.33% (n = 330,000) | CHO-XBP1 luciferase reporter, IRE1-XBP1 UPR activation, luminescence; percent of tunicamycin response, DMSO as zero | activation, % at 20 µM;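 active = versus positive control, 20 µM dose yields 30% or more activation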;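 also: 100% = tunicamycin at 10 µg/mL and 0% = DMSO only wells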
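Assay system: IRE1-XBP1 luciferase reporter CHO line. Input: 1000 cells/well. Buffer or medium: F12 with 10% serum. Doses: 20 µM, 1% DMSO. Times: overnight seeding at 37 °C, 6 h compound treatment at 37 °C. Technique: Steady-Glo luciferase glow luminescence, 10 min after reagent addition.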
PvdQ acylase – blocks Pseudomonas aeruginosa PvdQ acylase activity | actives 0.063% (n = 340,000) | purified PvdQ acylase, fluorescence plate reader | AID 488965 | inhibition, % at 10 µM; in the data active = inhibition above about 30%, passing the limit was not always enough;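 also: 0% = vehicle neutral wells and 100% = reference inhibitor wells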
CHOP UPR activ – apoptotic UPR (CHOP) activation | CHO-CHOP luciferase reporter, luminescence; percent of tunicamycin response over DMSO baseline | activation, % at 10 µM | actives 0.34% (n = 330,000) | AID 449763;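 active = at 10 µM dose, activation of 40% or more, normalized to positive control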;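 also: 100% = tunicamycin at 10 µg/mL and 0% = DMSO alone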
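Dosing – one dose, 10 µM in 0.5% DMSO · System – CHO-CHOP cells, stable luciferase reporter of PERK-eIF2a-CHOP signalling · Input – 500 cells/well · Control set – tunicamycin 10 µg/mL final as positive, DMSO-only wells as negative · Timing – 6 h compound treatment, 37 °C · Measure – % activation vs tunicamycin · Technique – luminescence read with Steady-Glo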
CHOP inh – CHOP inhibition in unfolded protein response; CHO-K1 CHOP-promoter luciferase, tunicamycin-induced, 15-18 h; inhibition, % at 10 µM; actives 3.8% (n = 220,000); AID 2732;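 active = compounds that reduced the stress-induced luciferase reporter signal by more than about 70% of percent inhibition, limit read from the data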;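 also: 0% = tunicamycin plus vehicle and 100% = wells without tunicamycin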
Active calls of the source: *; nt = not tested or not shown.

SMILES | UPR XBP1 act | PvdQ acylase | CHOP UPR activ | CHOP inh
COc1ccc(-c2ccc3c(c2)S(=O)(=O)c2cccc(C(=O)NC4CCCC4)c2C3=O)cc1OC | -2 | -8 | 0 | nt
C/C(=N/Nc1ccc([N+](=O)[O-])cc1)c1ccc(C)cc1C | 2 | -4 | 2 | 94*
COc1ccc(CNC(=O)c2cc(-c3ccncc3)nc3c(C)cc(C)cc23)cc1OC | -2 | -12 | 2 | 89*
CCc1nnc(NC(=O)CCS(=O)(=O)c2ccc(C)cc2)s1 | -1 | 0 | 0 | nt
CC(C)(C)c1csc(NC(=O)Nc2ccccc2)n1 | 4 | 10 | 6 | 76*
N=C1C(c2nc(-c3ccc(Cl)cc3)cs2)=C(O)CN1NC(=O)c1ccc(O)cc1 | 2 | -14 | 5 | -19
CCSC1=N/C(=C\c2ccc3c(c2)OCO3)C(=O)S1 | 1 | 8 | 2 | 74*
CCC(C)C(NC(=O)C1CCC(C)CC1)C(=O)Nc1cc(OC)ccc1OC (centres undefined) | -2 | -4 | 0 | 82*
O=C(COC(=O)CCC1CCCC1)Nc1ccc(Cl)cn1 | -3 | 5 | 1 | 73*
COC(=O)c1c(NC(=O)CSc2ncnc3[nH]ncc23)sc2c1CCC2 | -1 | -10 | 3 | 77*
CC1(c2ccc3noc(-c4cccc(F)c4)c3c2)OCCO1 | -2 | -9 | 1 | 38
Cc1ccc(S(=O)(=O)NC(C)C(c2cccs2)N2CCN(C)CC2)cc1 (centres undefined) | 0 | -8 | -2 | 32
Cc1ccc(NS(=O)(=O)c2ccc(N3CCN(c4ccc(O)cc4)CC3)c([N+](=O)[O-])c2)c(C)c1 | 1 | 9 | 1 | 73*
Cn1cnc([N+](=O)[O-])c1NC(C)(C)C | -4 | -5 | 0 | 27
CS(=O)(=O)c1ccc2nc(NC(=O)Nc3cccc(Cl)c3)sc2c1 | 21 | -6 | 6 | 92*
CC(=O)c1nn(-c2cccc(Br)c2)cc1C(=O)c1ccc(Cl)cc1 | 0 | 7 | 1 | 56
Nc1nc(Nc2ccc(Cl)cc2)nc(NCc2ccco2)c1[N+](=O)[O-] | 20 | -14 | 9 | 86*
CCOC(=O)N1CCN(c2nc(-c3ccc(F)cc3)cs2)CC1 | 4 | -10 | 2 | 78*
CCn1c(-c2ccsc2)nc2c1c(=O)[nH]c(=O)n2Cc1ccccc1 | 5 | -7 | -2 | -3
Cc1ccc(-n2ncc3c2CCCC3NC(=O)c2ocnc2C)cc1C (centres undefined) | -7 | 7 | 3 | nt
C=CCn1c(SCCCc2ccccc2)nc2c1c(=O)[nH]c(=O)n2C | 9 | -15 | 0 | 77*
Cc1ccc2nc(-c3cccc(N)c3)oc2c1 | -8 | 4 | -7 | 44
Cc1ccc(S(=O)(=O)N(CC(=O)N/N=C/c2ccco2)c2cc(Cl)cc(Cl)c2)cc1 | -1 | -8 | 5 | 75*
CCOc1ccc(S(=O)(=O)/N=C(/Nc2ccc(C)c(S(=O)(=O)N3CCOCC3)c2)c2ccccc2)cc1 | -3 | -8 | 0 | nt
Oc1ccc(Br)cc1-c1nc2cnccn2c1NC1CCCC1 | -1 | -4 | -2 | nt
SMILES | UPR XBP1 act | PvdQ acylase | CHOP UPR activ | CHOP inh
Cc1ccc(S(=O)(=O)N(CCC(=O)Nc2ccc(OC(F)(F)F)cc2)c2ccccc2)cc1 | -2 | -5 | 2 | 83*
Cc1nc(N)nc(N)c1/C=C/C(C)(C)c1ccc(Cl)cc1 | nt | 3 | nt | 77*
CC(=O)Nc1ccc(NC(=O)CSc2ccccn2)cc1 | -2 | 17 | 0 | -15
CCc1nnc(NC(=O)CSc2nc(-c3ccccc3)c(-c3ccccc3)o2)s1 | 1 | -5 | -1 | 84*
COc1ccc(-c2oc3cc(O)c(OC)c(O)c3c(=O)c2OC)cc1O | nt | -4 | nt | nt
COc1ccc(OCCCC(=O)OCC(=O)Nc2ncc(Cl)cc2Cl)cc1 | 1 | 4 | -1 | nt
O=C(COc1cccc(Br)c1)N/N=C1\CCCc2ccccc21 | -1 | -9 | 1 | 75*
COc1cc(/C=C(\C#N)c2nc3ccccc3[nH]2)cc(Br)c1OCc1ccccc1 | 8 | -4 | 10 | 46
O=c1[nH]c(/C(Cl)=C/c2c(F)cccc2Cl)nc2cc(Cl)ccc12 | 4 | -4 | 2 | 79*
CC(C)(C)OC(=O)N(Cc1ccccc1)Cc1ccccc1OCc1ccc(NC(=O)C2CCC2)cc1 | nt | -17 | nt | nt
O=C(CN1CCN(S(=O)(=O)c2ccccc2)CC1)Nc1cccc(C(F)(F)F)c1 | -2 | -4 | -1 | 79*
Cc1ccc(NC(=O)NC(=O)COc2ccccc2C(N)=O)c(C)c1 | -3 | -12 | 1 | nt
O=c1[nH]c([N+](=O)[O-])nn1C(c1ccccc1)c1ccccc1 | -7 | -12 | 0 | nt
CC(=O)N1CCN(S(=O)(=O)c2cccc(C(=O)OCc3cccc(F)c3)c2)CC1 | -4 | -3 | -1 | nt
N#CC(c1ccc(Cl)nn1)c1ccc(Cl)cc1Cl (centres undefined) | -5 | 114* | -4 | 15
C[C@@H](NC(=O)c1ncn(Cc2ccccc2)c1C(=O)N[C@H](C)c1ccccc1)c1ccccc1 | -3 | -10 | -2 | nt
Fc1ccc2c(Cl)c(-c3nnc(-c4cccs4)o3)sc2c1 | -1 | -11 | 5 | 91*
COc1ccc2nc(NC(=O)CSc3nc4ccccc4o3)sc2c1 | 1 | -8 | 0 | 72*
O=C1CCCCC1Nc1ccc(Cl)cc1 (centres undefined) | nt | -1 | nt | nt
Cc1ccc(-c2nnn(CC(=O)N(CC3CCCO3)C(C(=O)NC3CCCC3)c3ccc(F)cc3)n2)o1 (centres undefined) | -3 | 7 | -1 | 80*
CC1=NN(/C(=N\c2nnc(C)s2)Nc2ccc(C(C)(C)C)cc2)[C@H](c2ccc(C)cc2)S1 | 3 | -15 | 5 | 59
N#CC(C#N)=C(Nc1ccc(F)cc1)SCc1cccc(F)c1 | 2 | 14 | 3 | 85*
Brc1ccc2ncc3ccccc3c2c1 | nt | 10 | nt | nt
Cc1ccc(NC(=O)c2ccc(F)cc2F)cc1 | -3 | -3 | 5 | nt
Cc1nc(Cl)c(N=Cc2cccc([N+](=O)[O-])c2)c(Cl)n1 | 0 | 1 | -1 | nt
SMILES | UPR XBP1 act | PvdQ acylase | CHOP UPR activ | CHOP inh
O=C(Cn1nc(-c2ccccc2)ccc1=O)Nc1ccc(NC(=O)c2ccccn2)cc1 | 28 | -7 | 22 | 94*
CCOc1ccc(S(=O)(=O)N2CCCCC2)cc1NC(=O)c1c(CC)noc1C | -1 | 0 | -2 | nt
COc1ccccc1N(C(=O)c1snc(C(N)=O)c1N)C(C(=O)NC1CCCCC1)c1cccc(OC)c1OC (centres undefined) | 4 | 2 | -1 | nt
COc1ccc(OCC(O)CN2CCC(CN3C(=O)c4cccc5cccc(c45)C3=O)CC2)cc1 (centres undefined) | 0 | 7 | 1 | nt
C#CCn1c(=NC(=O)c2cccs2)sc2cccc(OCC)c21 | 12 | -3 | 2 | 12
CC(=O)N(C(C)=O)c1nc(-c2ccccc2)cn1/N=C/c1cccc([N+](=O)[O-])c1 | 0 | -4 | -2 | 92*
CCC1Oc2ccccc2N(CC(=O)NCC2CCCO2)C1=O (centres undefined) | -3 | 0 | 1 | nt
Cn1nc(C(=O)Nc2cc(Cl)ccc2N2CCCC2)c2ccccc2c1=O | 8 | 2 | 0 | nt
Clc1cccc(-c2ccc(CNCc3ccccn3)o2)c1 | -2 | -1 | -2 | nt
